According to ChEMBL document CHEMBL4665798, “Novel Human Urate Transporter 1 Inhibitors as Hypouricemic Drug Candidates with Favorable Druggability” (J Med Chem, 2020):

Experiments:
[1] = molecular target: T1, Solute carrier family 2, facilitated glucose transporter member 9 (Homo sapiens, UniProt Q9NRM0); assay: Inhibition of GLUT9 (unknown origin)
T1 sequence (Q9NRM0 whole entry): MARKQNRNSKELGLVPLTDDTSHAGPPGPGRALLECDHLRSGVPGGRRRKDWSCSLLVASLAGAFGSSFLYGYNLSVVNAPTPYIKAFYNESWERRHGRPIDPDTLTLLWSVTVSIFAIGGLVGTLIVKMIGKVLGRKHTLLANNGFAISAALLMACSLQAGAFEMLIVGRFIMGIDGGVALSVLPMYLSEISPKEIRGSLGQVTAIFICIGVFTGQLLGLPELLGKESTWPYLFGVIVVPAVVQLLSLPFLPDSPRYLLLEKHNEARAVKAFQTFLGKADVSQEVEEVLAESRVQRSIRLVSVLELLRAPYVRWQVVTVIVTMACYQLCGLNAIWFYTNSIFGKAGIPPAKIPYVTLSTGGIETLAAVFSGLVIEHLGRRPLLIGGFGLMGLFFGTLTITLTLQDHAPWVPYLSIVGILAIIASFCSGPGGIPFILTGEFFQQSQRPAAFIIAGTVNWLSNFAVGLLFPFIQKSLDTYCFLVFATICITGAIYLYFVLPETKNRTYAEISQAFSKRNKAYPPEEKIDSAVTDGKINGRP

[2] = Tmax in Sprague-Dawley rat at 10 mg/kg, po by LC-MS analysis; type: ADME, organism-based; conditions: in vivo
How it was run: (§1)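 Male Sprague-Dawley rats, two groups, dosed iv or orally; compound in PEG 400/normal saline (70/30, V/V). Oral blood from sinus jugularis at 5 min to 24 h, plasma by centrifugation at 2200 g, stored -20 °C. Plasma with internal standard precipitated by methanol, quantified by LC-MS against spiked blank-plasma standard curves. Mean ± SD, n = 5.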

[3] = MRT (0 to infinity) in Sprague-Dawley rat at 10 mg/kg, po by LC-MS analysis; type: ADME, organism-based; conditions: in vivo; how it was run: as §1
[4] = molecular target: T2, Solute carrier family 22 member 12 (Homo sapiens, UniProt Q96S37); assay: Potency index, ratio of lesinurad IC50 to test compound IC50 for inhibition of human URAT1 expressed in HEK293T cells assessed as reduction in [14C]uric acid uptake preincubated for 15 mins followed by [14C]uric acid addition by liquid scintillation counting method; type: cell-based
T2 sequence (Q96S37 whole entry): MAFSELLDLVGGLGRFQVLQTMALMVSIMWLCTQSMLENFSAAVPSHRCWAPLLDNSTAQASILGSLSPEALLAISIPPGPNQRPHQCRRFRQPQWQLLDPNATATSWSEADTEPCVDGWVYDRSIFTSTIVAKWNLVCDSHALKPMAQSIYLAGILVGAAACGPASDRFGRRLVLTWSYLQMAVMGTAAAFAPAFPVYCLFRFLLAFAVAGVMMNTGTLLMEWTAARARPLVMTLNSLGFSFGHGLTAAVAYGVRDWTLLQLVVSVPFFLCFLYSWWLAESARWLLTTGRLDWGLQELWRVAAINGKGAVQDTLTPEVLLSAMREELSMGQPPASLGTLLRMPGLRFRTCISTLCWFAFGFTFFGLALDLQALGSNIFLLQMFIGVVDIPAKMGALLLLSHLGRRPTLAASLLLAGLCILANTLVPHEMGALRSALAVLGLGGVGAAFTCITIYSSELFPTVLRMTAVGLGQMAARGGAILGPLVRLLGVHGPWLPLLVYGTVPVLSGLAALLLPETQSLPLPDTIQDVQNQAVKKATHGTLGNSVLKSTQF

SMILES | IC50 [1] | Tmax [2] | MRT inf [3] | Ratio IC50 [4]
O=C(CSc1nnc(Br)n1-c1ccc(C2CC2)c2ccccc12)NS(=O)(=O)c1ccc(Br)cc1 | 31.7 µM | 1.8 h | 5.6 h | 
CC(Sc1nc2ncccc2n1-c1ccc(C2CC2)c2ccccc12)C(=O)O (racemic) |  |  |  | > 8
